These results are taken from ChEMBL document CHEMBL3616382, “Catechols and 3-hydroxypyridones as inhibitors of the DNA repair complex ERCC1-XPF” (Bioorg Med Chem Lett, 2015).

What is called half-life is how long it takes for the measured level to halve. What is called IC50 is the midpoint of a concentration-inhibition curve. As a reminder, the logD is the decadic logarithm of the distribution of all forms, ionised or not, between an organic phase and buffer at a given pH. By Papp is commonly meant a coefficient for how fast a substance crosses the barrier. The Kd is the constant that tells how readily two partners part at equilibrium.

The target of data set [1] is T1, DNA excision repair protein ERCC-1/DNA repair endonuclease XPF (Homo sapiens) (UniProt P07992+Q92889). The note with it: A-375, 10 uM.
Data set [2] can be described thus: Half life in mouse liver microsomes. The data set is classed as ADME.
Data set [3] addresses T1, DNA excision repair protein ERCC-1/DNA repair endonuclease XPF (Homo sapiens). The note with it: A-375, 0.624 uM.
Data set [4] has as its system A-375. Briefly: Cytotoxicity against human A375 cells assessed as reduction in cell number at 10 uM incubated for 5 days. It is filed as cell-based. The settings on record: a-375, 120 h. The procedure, abridged: (§1)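 A375 melanoma cells treated with compound alone over 0.6–10 μM for 5 days; cell count determined by high-content imaging. Data from 4 separate experiments, error bars SD.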

Data set [5] concerns the target T1, DNA excision repair protein ERCC-1/DNA repair endonuclease XPF (Homo sapiens). The settings on record: A-375, 2.48 uM.
Data set [6] shares this target. Briefly: Inhibition of ERCC1-XPF in human A375 cells assessed as induction of delay in DNA repair by measuring cumulative frequency of cells at 10 uM pre-incubated for 1 hr before 5 uM cisplatin exposure for 1 hr and measured after 6 hrs by […] based gammaH2AX foci assay (reference value: 45.43%). It is filed as cell-based. On the set-up: scale not given: the % may be the effect or the level left. The note with it: A-375. The procedure, abridged:
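A375 cells pretreated with compound (10 μM) for 1 h, then 5 μM cisplatin for 1 h to induce damage, with continued compound exposure for 6 h. γH2AX foci per cell quantified by immunofluorescence with specific antibody and high-content imaging; cumulative Gaussian fit of foci distribution. 2 representative experiments, triplicates each, error bars SEM.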

Data set [7] shares this target. The note with it: A-375, 1.28 uM.
Data set [8] is described as follows: Half life in human liver microsomes. The data set is classed as ADME. (In general: Liver microsomes are a subcellular fraction often used to study metabolism.)
Data set [9] addresses T2, Deoxyribonuclease-1 (Homo sapiens, UniProt P24855).
T2 sequence (P24855 whole entry): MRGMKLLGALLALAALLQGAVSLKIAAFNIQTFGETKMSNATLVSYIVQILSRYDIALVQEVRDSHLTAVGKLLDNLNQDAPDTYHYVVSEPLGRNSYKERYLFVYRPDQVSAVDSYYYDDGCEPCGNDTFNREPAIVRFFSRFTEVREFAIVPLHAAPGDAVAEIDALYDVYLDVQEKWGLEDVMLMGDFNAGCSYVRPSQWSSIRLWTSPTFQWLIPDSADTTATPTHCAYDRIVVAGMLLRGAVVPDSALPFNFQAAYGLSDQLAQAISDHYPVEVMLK
Briefly: Inhibition of DNAse1 (unknown origin).

A short description of data set [10]: Lipophilicity, log D of the compound. It is filed as physicochemical. The note with it: octanol/water.
The nature of data set [11]: Apparent permeability by PAMPA method. The data set is classed as physicochemical. For orientation: In PAMPA a lipid-coated filter parts donor from acceptor wells.
Data set [12] deals with T1, DNA excision repair protein ERCC-1/DNA repair endonuclease XPF (Homo sapiens). The settings on record: A-375, 4.96 uM.
For data set [13], the system named is HepG2. Briefly: Cytotoxicity against human HepG2 cells. The data set is classed as cell-based. The procedure, abridged: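 Hep-G2 cells exposed to compound at concentrations up to 10 μM; toxicity assessed.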
Data set [14] has as its target T3, DNA excision repair protein ERCC-1/DNA repair endonuclease XPF (Homo sapiens, UniProt P07992+Q92889).
T3 sequence (P07992 whole entry): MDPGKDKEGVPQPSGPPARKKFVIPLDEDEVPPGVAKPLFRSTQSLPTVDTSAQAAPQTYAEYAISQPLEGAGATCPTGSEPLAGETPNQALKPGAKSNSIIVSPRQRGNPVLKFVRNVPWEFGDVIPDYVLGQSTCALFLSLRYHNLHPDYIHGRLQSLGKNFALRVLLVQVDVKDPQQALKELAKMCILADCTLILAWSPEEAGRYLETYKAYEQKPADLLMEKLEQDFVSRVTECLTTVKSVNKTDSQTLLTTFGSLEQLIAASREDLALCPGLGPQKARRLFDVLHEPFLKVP
T3 sequence (Q92889 whole entry): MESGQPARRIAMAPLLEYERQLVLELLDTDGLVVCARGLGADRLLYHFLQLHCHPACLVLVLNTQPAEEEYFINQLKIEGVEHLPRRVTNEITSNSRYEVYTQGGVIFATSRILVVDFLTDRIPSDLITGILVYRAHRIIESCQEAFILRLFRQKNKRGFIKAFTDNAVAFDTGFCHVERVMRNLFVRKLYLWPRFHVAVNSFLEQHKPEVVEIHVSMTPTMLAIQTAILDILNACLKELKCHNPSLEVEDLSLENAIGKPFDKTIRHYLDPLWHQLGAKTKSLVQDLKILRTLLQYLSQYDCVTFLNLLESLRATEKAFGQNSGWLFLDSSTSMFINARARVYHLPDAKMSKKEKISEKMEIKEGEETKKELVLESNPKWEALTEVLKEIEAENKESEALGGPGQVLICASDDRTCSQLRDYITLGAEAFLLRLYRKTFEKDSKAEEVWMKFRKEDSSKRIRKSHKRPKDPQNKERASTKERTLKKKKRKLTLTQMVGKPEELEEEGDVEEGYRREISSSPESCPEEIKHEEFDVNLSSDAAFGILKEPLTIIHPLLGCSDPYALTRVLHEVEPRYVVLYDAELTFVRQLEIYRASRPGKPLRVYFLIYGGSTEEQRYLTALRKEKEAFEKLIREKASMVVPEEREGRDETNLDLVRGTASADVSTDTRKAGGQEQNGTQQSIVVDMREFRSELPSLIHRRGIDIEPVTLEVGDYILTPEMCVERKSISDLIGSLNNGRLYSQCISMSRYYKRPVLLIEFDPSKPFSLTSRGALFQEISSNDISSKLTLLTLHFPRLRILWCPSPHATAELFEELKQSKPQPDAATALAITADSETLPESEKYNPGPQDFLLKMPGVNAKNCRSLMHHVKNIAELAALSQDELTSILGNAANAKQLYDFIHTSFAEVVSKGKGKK
Briefly: Binding affinity to ERCC1-XPF (unknown origin) by SPR assay. The data set is classed as protein-complex assay. Background: In SPR one partner is held on a chip, and binding of the other changes the refractive index at the surface.

Data set [15] relates to A-375. Briefly: Cytotoxicity against human A375 cells assessed as reduction in cell number at 4.89 uM incubated for 5 days. It is filed as cell-based. The settings on record: a-375, 120 h, 4.96 µM, in the assay text read “4.96 uM” for “4.89 uM”. The procedure, abridged: as §1
In data set [16] the target is Flap endonuclease 1 (Homo sapiens, UniProt P39748). Briefly: Inhibition of FEN1 (unknown origin).
For data set [17], the target named is T3, DNA excision repair protein ERCC-1/DNA repair endonuclease XPF. Briefly: Inhibition of ERCC1-XPF in human A375 cells assessed as reduction in direct nucleotide excision repair of UV-damaged pEGFP plasmid incubated for 234 hrs by recombinant GFP reporter assay. It is filed as cell-based, A-375. The settings on record: in the assay text read “24 hrs” for “234 hrs”. The procedure, abridged: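 A375 cells co-transfected with UV-damaged or undamaged pEGFP plus pGL3 luciferase plasmid, treated with compound up to 60 μM for 24 h. GFP/luciferase ratio for damaged plasmid divided by that for undamaged, then normalized to no-compound controls to give % NER activity (DNA Repair Index); IC50 from plot against concentration.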

The target is the same in data set [18]. Briefly: Inhibition of ERCC1-XPF (unknown origin) by high-throughput fluorescence based in-vitro endonuclease assay. It is filed as protein-complex assay.

Flap endonuclease 1, sequence (P39748 whole entry): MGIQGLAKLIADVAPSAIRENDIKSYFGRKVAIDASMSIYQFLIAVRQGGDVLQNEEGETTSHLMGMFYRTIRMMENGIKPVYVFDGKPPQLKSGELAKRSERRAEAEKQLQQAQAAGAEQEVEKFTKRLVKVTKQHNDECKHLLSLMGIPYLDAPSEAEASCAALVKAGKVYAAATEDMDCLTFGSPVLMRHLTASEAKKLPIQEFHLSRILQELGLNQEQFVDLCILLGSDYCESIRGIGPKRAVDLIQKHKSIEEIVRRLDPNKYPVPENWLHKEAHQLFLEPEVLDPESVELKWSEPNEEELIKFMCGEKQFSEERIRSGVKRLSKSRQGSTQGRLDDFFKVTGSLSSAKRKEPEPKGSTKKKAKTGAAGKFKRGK

`O=C(Cc1ccc(Cl)cc1Cl)NCc1ccc(O)c(O)c1`: the PF50 in data set [1] is 2.03; in data set [3], 1.08; in data set [5], 1.51; in [7], 1.15; in data set [12] it was 1.68. In addition, the values for the half-life in data set [2] and in data set [8] were 23 min and 28 min, respectively. For the same compound, the Activity result is “Toxic” in [4], 50.2% in [6], above 10 µM in [13] and “Toxic” in data set [15]. In addition, the concentration for half-maximal inhibition (IC50) is above 100 µM in data set [9], above 100 µM in [16], 15.6 µM in data set [17] and 0.63 µM in data set [18]. This compound also registered a logD in [10] of 2.7. Also, in data set [11], the Papp came out at 3.9 ×10⁻⁶ cm/s. Further, in [14], binding was put at a Kd of 30 µM.
